From ChEMBL document CHEMBL4673204, “Rational Design of Cyclic Peptide Inhibitors of U2AF Homology Motif (UHM) Domains To Modulate Pre-mRNA Splicing” (J Med Chem, 2016)
Calls of active or inactive are those of the source. The calls are words filed in the database; no cut-off is given here. Peptide text beside a SMILES is read from it.

What was measured:
Splicing factor 45 = biological target: T1, Splicing factor 45 (Homo sapiens, UniProt Q96I25); assay: Binding affinity to His-Z-tagged SPF45 (unknown origin) UHM domain expressed in Escherichia coli BL21 (DE3) cells by ITC analysis
T1 sequence (Q96I25 whole entry): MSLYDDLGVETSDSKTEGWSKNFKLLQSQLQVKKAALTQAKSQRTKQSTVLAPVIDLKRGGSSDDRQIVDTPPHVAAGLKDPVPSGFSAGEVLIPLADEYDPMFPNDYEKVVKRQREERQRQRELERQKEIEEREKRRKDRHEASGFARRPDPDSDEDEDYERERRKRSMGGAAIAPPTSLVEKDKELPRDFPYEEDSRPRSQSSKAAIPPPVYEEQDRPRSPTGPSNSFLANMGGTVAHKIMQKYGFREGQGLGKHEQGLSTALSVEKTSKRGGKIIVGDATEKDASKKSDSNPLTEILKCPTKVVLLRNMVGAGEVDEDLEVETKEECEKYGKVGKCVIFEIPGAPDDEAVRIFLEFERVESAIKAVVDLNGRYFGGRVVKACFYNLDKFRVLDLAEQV
Outline: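 SPF45 UHM domain expressed in BL21 (DE3) as His-Ztag fusion (0.5 mM IPTG, overnight at 20 °C), then Ni-NTA, TEV cleavage of tag, ion exchange and size exclusion. ITC: 5–20 μM protein in cell titrated with 10-fold concentrated peptide, 1.5 μL injections. One-site binding fit; errors are SD of fitting errors by error propagation.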

[1] = biological target: T2, Splicing factor 45 (Homo sapiens) (UniProt Q96I25); assay: Inhibition of SPF45-mediated splicing in human HeLa nuclear extracts assessed as splicing products formation at 25 to 500 uM incubated for 20 mins before addition of IgM pre-mRNA as the splicing substrate by agarose gel electrophoresis; parameters: scale not given: the % may be the effect or the level left; settings: dose 25-500 µM
T2 sequence (whole entry): T1 sequence (Q96I25 whole entry)
Outline: (§1)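 Peptide added to 25–500 μM final and held 20 min on ice before pre-mRNA. Spliced product normalized to the no-peptide control; SD from two independent experiments. Complex formation read by agarose gel electrophoresis.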

[2] = biological target: T2, Splicing factor 45 (Homo sapiens); assay: Inhibition of SPF45-mediated splicing in human HeLa nuclear extracts assessed as reduction in complex A formation during spliceosome-assembly at 25 to 500 uM incubated for 20 mins before addition of IgM pre-mRNA as the splicing substrate by agarose gel electrophoresis; format: tissue-based; settings: dose 25-500 µM; outline: as §1
Homo sapiens = species: Homo sapiens; assay: Selectivity index, ratio of Kd for U2AF65 UHM domain to Kd for His-Z-tagged SPF45 (unknown origin) UHM domain
[3] = biological target: T2, Splicing factor 45 (Homo sapiens); assay: Inhibition of SPF45-mediated splicing in human HeLa nuclear extracts assessed as reduction in splicing products formation at 500 uM incubated for 20 mins before addition of IgM pre-mRNA as the splicing substrate by agarose gel electrophoresis; outline: as §1

Structure (SMILES)	Kd (Splicing factor 45) [nM]	other results
CN1CCCC[C@@H](N)C(=O)N[C@@H](CO)C(=O)N[C@@H](CCCNC(=N)N)C(=O)N[C@@H](Cc2c[nH]c3ccccc23)C(=O)N[C@@H](CC(=O)O)C(=O)N[C@@H](C(=O)N[C@@H](CCCCN)C(=O)O)CCC1=O	1260	
N=C(N)NCCC[C@@H]1NC(=O)[C@H](CO)NC(=O)[C@H](N)CCCCNC(=O)CC[C@H](C(=O)O)NC(=O)[C@H](CC(=O)O)NC(=O)[C@H](Cc2c[nH]c3ccccc23)NC1=O	1400	
N=C(N)NCCC[C@H](NC(=O)[C@H](CO)NC(=O)[C@@H](N)CCCCN)C(=O)N[C@@H](Cc1c[nH]c2ccccc12)C(=O)N[C@@H](CC(=O)O)C(=O)N[C@@H](CCC(=O)O)C(=O)O (H-KSRWDE-OH)	15700	Ratio (Homo sapiens): 9
N=C(N)NCCC[C@@H]1NC(=O)[C@H](CO)NC(=O)[C@H](N)CCCCNC(=O)CC[C@H](C(=O)N[C@@H](Cc2ccc(O)cc2)C(=O)O)NC(=O)[C@H](CC(=O)O)NC(=O)[C@H](Cc2c[nH]c3ccccc23)NC1=O	1850	

Compounds with a lower Kd (Splicing factor 45), results first:

Kd (Splicing factor 45) [nM]	Structure (SMILES)	other results
960	N=C(N)NCCC[C@@H]1NC(=O)[C@H](CO)NC(=O)[C@H](N)CCCCNC(=O)CC[C@H](C(=O)N[C@@H](Cc2cnc[nH]2)C(=O)O)NC(=O)[C@H](CC(=O)O)NC(=O)[C@H](Cc2c[nH]c3ccccc23)NC1=O	
800	N=C(N)NCCC[C@@H]1NC(=O)[C@H](CO)NC(=O)[C@H](N)CCCCNC(=O)CC[C@H](C(=O)N[C@@H](Cc2c[nH]c3ccccc23)C(=O)O)NC(=O)[C@H](CC(=O)O)NC(=O)[C@H](Cc2c[nH]c3ccccc23)NC1=O	
750	N=C(N)NCCC[C@@H]1NC(=O)[C@H](CO)NC(=O)[C@H](N)CCCCNC(=O)CC[C@H](C(=O)NC(CCCCN=C(N)N)C(=O)O)NC(=O)[C@H](CC(=O)O)NC(=O)[C@H](Cc2c[nH]c3ccccc23)NC1=O (some centres undefined)	
510	N=C(N)NCCC[C@H](NC(=O)[C@H]1CCC(=O)NCCCC[C@@H](N)C(=O)N[C@@H](CO)C(=O)N[C@@H](CCCNC(=N)N)C(=O)N[C@@H](Cc2c[nH]c3ccccc23)C(=O)N[C@@H](CC(=O)O)C(=O)N1)C(=O)O	
180	N=C(N)NCCC[C@@H]1NC(=O)[C@H](CO)NC(=O)[C@H](N)CCCCNC(=O)CC[C@H](C(=O)N[C@@H](CCCCN)C(=O)O)NC(=O)[C@H](CC(=O)O)NC(=O)[C@H](Cc2c[nH]c3ccccc23)NC1=O	Activity [1]: 29%; inhibition [2]: Active; Ratio (Homo sapiens): 270; inhibition [3]: Active
